Measured values published in ChEMBL document CHEMBL4831483, “Discovery and optimization of 2-((1H-indol-3-yl)thio)-N-benzyl-acetamides as novel SARS-CoV-2 RdRp inhibitors” (Eur J Med Chem, 2021).

Tests used:
[1] = target: T1, Replicase polyprotein 1ab (Severe acute respiratory syndrome coronavirus 2, UniProt P0DTD1); assay: (§1) Inhibition of SARS-CoV-2 RdRp transfected in human HEK293T cells cotransfected with Cov-Gluc by Gaussia luciferase reporter gene method; type: cell-based
In short: (§2)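 HEK293T cells were co-transfected with CoV-Gluc reporter plus C-terminally flag-tagged codon-optimized nsp12, nsp7 and nsp8 plasmids (1:10:30:30). After 12 h, cells were re-seeded in 96-well plates at 10^4/well and treated with serially diluted compound. Gaussia luciferase activity in supernatants gave dose-response IC50. Triplicate assays, mean ± SD.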

[2] = tested on: HEK-293T; assay: (§3) Cytotoxicity against human HEK293T cells assessed as reduction in cell viability incubated for 24 hrs by CCK8 assay; type: cell-based; details: hek-293t, 24 h
In short: (§4)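 HEK293T cells in 96-well plates were exposed to compound at 0.78–100 μM for 24 h. CCK-8 reagent was then added for 1 h at 37 °C and OD450 read. Viability was normalised to DMSO-only cells to give CC50. Triplicate assays, mean ± SD.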

[3] = target: Replicase polyprotein 1ab (Severe acute respiratory syndrome coronavirus 2) (UniProt P0DTD1); assay: as §1; type: cell-based; in short: as §2
[4] = target: Replicase polyprotein 1ab (Severe acute respiratory syndrome coronavirus 2) (UniProt P0DTD1); assay: Inhibition of SARS-CoV-2 RdRp transfected in HEK293T cells cotransfected with CoV-Gluc assessed as decrease in plus and minus strand-Gluc RNA levels incubated for 24 hrs by qRT-PCR analysis; type: cell-based; details: dose 5-10 µM
In short: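 HEK293T cells were transfected with CoV-Gluc, nsp12, nsp7 and nsp8 plasmids (1:10:30:30). At 6 h post-transfection, medium was replaced with fresh medium containing compound, and cells were cultured a further 24 h. Total cellular RNA was extracted and CoV-Gluc RNA quantified by real-time qRT-PCR.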

[5] = target: T1, Replicase polyprotein 1ab; assay: Inhibition of SARS-CoV-2 RdRp transfected in human HEK293T cells cotransfected nsp12; type: cell-based; in short: as §2
[6] = target: T1, Replicase polyprotein 1ab; assay: Inhibition of SARS-CoV-2 RdRp transfected in human HEK293T cells cotransfected nsp12 along with nsp14 and nsp10; type: cell-based
In short: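 HEK293T cell-based Gaussia luciferase RdRp reporter assay. Cells were co-transfected with CoV-Gluc, nsp12, nsp7, nsp8, nsp10 and nsp14 plasmids (1:10:30:30:25:25) so that the nsp14/nsp10 exoribonuclease was present. Gluc activity was measured after compound treatment.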

[7] = tested on: HEK293T; assay: Ratio of IC50 for inhibition of SARS-CoV-2 RdRp transfected in human HEK293T cells cotransfected nsp12 along with nsp14/nsp10 to IC50 for inhibition of SARS-CoV-2 RdRp transfected in human HEK293T cells cotransfected with nsp12; type: cell-based; details: Severe acute respiratory syndrome coronavirus 2
[8] = as §3; type: cell-based, HEK-293T; details: HEK293T cells; in short: as §4
[9] = tested on: Human coronavirus OC43; assay: Antiviral activity against HCoV-OC43 infected in HCT-8 cells assessed as reduction in viral replication treated 1 hr post infection and measured after 120 hrs post infection by MTS cell proliferation colorimetric assay; type: functional, cell-based
In short: (§5)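 HCT-8 cells infected with HCoV-OC43 at MOI 0.1, and LLC-MK2 cells infected with HCoV-NL63 strain Amsterdam I at MOI 0.01. Serial compound dilutions were added 1 h post-infection in 2% FBS. Incubation was 120 h at 33 °C in 5% CO2. MTS reagent was then added for 3 h at 37 °C and absorbance read at 490 nm.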

[10] = Antiviral activity against HCoV-NL63 infected in LLC-MK2 cells assessed as reduction in viral replication treated 1 hr post infection and measured after 120 hrs post infection by MTS cell proliferation colorimetric assay; type: functional, cell-based; details: Human coronavirus NL63, LLC-MK2; in short: as §5

| Structure (SMILES) | IC50 ([1]; read-out: IC50) | CC50 [2] | other results |
| --- | --- | --- | --- |
| O=C(CSc1c[nH]c2cccc(Br)c12)NCc1ccc(Cl)c(Cl)c1 | 7.21 µM | > 100 µM | – |
| O=C(CSc1c[nH]c2ccccc12)NCc1ccccc1 | 6.81 µM | > 100 µM | – |
| COc1ccccc1CNC(=O)CSc1c[nH]c2c(Br)cccc12 | 7.08 µM | 72.4 µM | – |
| Cn1cc(SCC(=O)NCc2ccc(Cl)c(Cl)c2)c2ccccc21 | 7.5 µM | > 100 µM | – |
| COc1ccccc1CN(C)C(=O)CSc1c[nH]c2ccccc12 | 7.64 µM | > 100 µM | – |
| O=C(CSc1c[nH]c2ccccc12)N(Cc1ccccc1)Cc1ccccc1 | – | > 100 µM | inhibition [3]: Dose-Dependent Effect; inhibition [4]: Dose-Dependent Effect; IC50 [5]: 3.35 µM; IC50 [6]: 4.01 µM; Ratio IC50 [7]: 1.2 |
| COc1ccccc1CNC(=O)CSc1c[nH]c2ccc(Br)cc12 | 10.7 µM | > 100 µM | – |
| COc1ccccc1CNC(=O)CSc1c[nH]c2c(-c3ccccc3)cccc12 | – | 95.5 µM | inhibition [3]: Dose-Dependent Effect; inhibition [4]: Dose-Dependent Effect; IC50 [5]: 1.65 µM; IC50 [6]: 2.18 µM; Ratio IC50 [7]: 1.32 |
| CN(Cc1ccccc1)C(=O)CSc1c[nH]c2ccccc12 | – | > 100 µM | inhibition [3]: Dose-Dependent Effect; inhibition [4]: Dose-Dependent Effect; IC50 [5]: 4.55 µM; IC50 [6]: 5.37 µM; Ratio IC50 [7]: 1.18 |
| O=C(CSc1c[nH]c2cccc(Br)c12)N(Cc1ccccc1)Cc1ccccc1 | – | 25.7 µM | inhibition [3]: Dose-Dependent Effect; inhibition [4]: Dose-Dependent Effect; IC50 [5]: 3.76 µM; IC50 [6]: 3.85 µM; Ratio IC50 [7]: 1.02 |
| O=C(CSc1c[nH]c2cc(Br)ccc12)NCc1ccc(Cl)c(Cl)c1 | 8.71 µM | 67.6 µM | – |
| CN(C)CCOc1ccc(CNC(=O)CSc2c[nH]c3ccccc23)cc1 | 9.08 µM | > 100 µM | – |
| COc1ccccc1CNC(=O)CSc1cn(C)c2ccccc12 | 9.82 µM | > 100 µM | – |
| CN(Cc1ccccc1)C(=O)CSc1c[nH]c2c(Br)cccc12 | 20.9 µM | 52.5 µM | – |
| CCC(CC)COC(=O)[C@H](C)N[P@](=O)(OC[C@H]1O[C@@](C#N)(c2ccc3c(N)ncnn23)[C@H](O)[C@@H]1O)Oc1ccccc1 | – | – | CC50 at 24 h [8]: > 100 µM; inhibition [4]: Dose-Dependent Effect |
| O=C(CSc1c[nH]c2ccc(Br)cc12)NCc1ccc(Cl)c(Cl)c1 | 9.77 µM | > 100 µM | – |
| O=C(CSc1c[nH]c2c(Br)cccc12)N(Cc1ccccc1)Cc1ccccc1 | 7.08 µM | > 100 µM | – |
| COc1ccccc1CNC(=O)CSc1c[nH]c2cccc(Br)c12 | 8.71 µM | > 100 µM | – |
| C[C@@H](NC(=O)CSc1c[nH]c2ccccc12)c1ccccc1 | 6.68 µM | > 100 µM | – |
| COc1ccccc1CNC(=O)CSc1c[nH]c2cc(Br)ccc12 | 10 µM | > 100 µM | – |
| Cn1cc(SCC(=O)NCc2ccccc2)c2ccccc21 | 26.9 µM | 95.5 µM | – |
| CN(C)CCOc1ccc(CNC(=O)CSc2cn(C)c3ccccc23)cc1 | 8.91 µM | > 100 µM | – |
| O=C(CSc1c[nH]c2ccccc12)NCc1ccc(C(F)(F)F)cc1 | 7.94 µM | > 100 µM | – |
| Cn1cc(SCC(=O)NCc2ccc(C(F)(F)F)cc2)c2ccccc21 | – | > 100 µM | IC50 ([1]; hek293t): Not Active |
| Cn1cc(SCC(=O)N(Cc2ccccc2)Cc2ccccc2)c2ccccc21 | 12.3 µM | 91.2 µM | – |
| CN(Cc1ccccc1)C(=O)CSc1c[nH]c2cccc(Br)c12 | 4.73 µM | 25.1 µM | – |
| CCOc1ccccc1CN(OC)C(=O)CSc1c[nH]c2cccc(Br)c12 | – | > 100 µM | inhibition [3]: Dose-Dependent Effect; inhibition [4]: Dose-Dependent Effect; IC50 [5]: 1.11 µM; IC50 [6]: 1.89 µM; Ratio IC50 [7]: 1.7; Activity [9]: Dose-Dependent Effect; IC50 [10]: > 50 µM |
| O=C(CSc1c[nH]c2c(Br)cccc12)NCc1ccc(Cl)c(Cl)c1 | 4.55 µM | > 100 µM | – |
